Some of the results follow. Values without a mark were called inactive. The source made the active and inactive calls.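 Rule for the calls: active = inhibition above the hit cutoff derived for the primary screen (cut at about 15% in these data); inactive = the rest.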

By inhibition is commonly meant the relative decrease from the control value, in per cent.

Sequence of Serine hydrolase RBBP9 (Homo sapiens) (O75884 whole entry, looked up): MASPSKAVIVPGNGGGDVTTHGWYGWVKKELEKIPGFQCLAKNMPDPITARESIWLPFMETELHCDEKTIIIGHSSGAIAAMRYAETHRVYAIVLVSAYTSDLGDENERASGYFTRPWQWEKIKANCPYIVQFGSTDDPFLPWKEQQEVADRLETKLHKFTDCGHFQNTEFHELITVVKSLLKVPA

The assay deals with Serine hydrolase RBBP9 (Homo sapiens) (UniProt O75884). Kind of assay: human RBBP9 inhibitors, retest, confirmation, biochemical, fluorescence polarization, FP-Rh probe, triplicate (AID 1537).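 Note: 0% = RBBP9 with DMSO and 100% = wells lacking RBBP9 protein.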 The settings on record: recombinant RBBP9, FP-Rh probe fluorescence polarization; at 7.94 µM; hits give high values. Summed up:
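Signal: fluorescence polarization, excitation 525 nm, emission 598 nm / Material: RBBP9 serine hydrolase enzyme, human / Times: 30 min enzyme-compound preincubation at 25 °C, 45 min probe labelling / Replicates: triplicate wells per compound / Medium: Tris/NaCl buffer, pH 8.0, with Pluronic / Also added: FP-Rh probe / Doses: single compound dose, 7.94 µM final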
In the case of `COc1ccc2c(c1)C(C)=CC(C)(C)N2C(=O)Nc1ccccc1`, the inhibition was 2.49%. Take `C=CS(=O)c1sc(Cl)c(N2CCOCC2)c1[N+](=O)[O-]` (stereo not drawn): the inhibition was 34.7% (active).

For `O=C1C=CC(=O)N1c1ccc(N2CCCCC2)cc1`, the inhibition was 25.9% (active). Consider `COc1ccc(-n2nnnc2SCc2nc(N)nc(N3CCOCC3)n2)cc1`, for which the inhibition was 3.53%.

As for `CC(C)OCCCNC(=O)CNC(=O)c1cccs1`, the inhibition is 11%. On to `C/C(=N/Nc1nc(-c2ccccc2)c(CC(=O)O)s1)c1ccccc1`, for which the inhibition was 31.2% (active). In the case of `CCC(=O)N1CCCc2ccccc21`, the inhibition was 0.8%.

Turning to `Nn1c(Cc2cccc3ccccc23)nnc1SCC(=O)N1CC(=O)Nc2ccccc21`, the inhibition is 6.4%.

Turning to `COc1ccc(N2C(=O)C3CCCN3C2c2cc(OC)c(OC)cc2OC)cc1` (stereo not drawn), the inhibition is 3.25%.

As to `CCN(CC)C(=O)N1CCN(C(=O)c2ccc(C)cn2)CC1`, the inhibition is 9.27%. With `CCC(=O)c1ccc(OCC(O)CN2CCN(c3cccc(C(F)(F)F)c3)CC2)cc1` (stereo not drawn), the inhibition is 7.26%. The same measure for `COc1ccc(NS(=O)(=O)c2cc(NC(=O)CC(=O)c3ccc([N+](=O)[O-])cc3)ccc2C)cc1`: -3.45%. For `CCc1ccccc1NC1c2ccccc2C(=O)N1c1cccnc1` (stereo not drawn), the inhibition is 3.9%. The same measure for `O=[N+]([O-])c1c(NCCO)cc(Sc2nc3ccccc3s2)c2nonc12`: 45.7% (active); for `Cc1cc([N+](=O)[O-])nn1Cc1ccc(F)cc1`: 11.8%; for `COc1cccc(NC(=O)c2ccc3c(SCC(=O)O)c4c(nc3c2)CCCC4)c1`: 6.99%. Take `O=c1[nH]n(-c2ccc([N+](=O)[O-])cc2)c(=O)c2ccccc12`: the inhibition is 20.4% (active). The same measure for `COc1cc(C2C(C(=O)OCCC#N)=C(C)NC3=C2S(=O)(=O)c2ccccc23)cc(OC)c1OC` (stereo not drawn): 1.17%; for `Oc1ccc(N=Cc2sc3ccccc3c2Cl)cc1`: 12.5%. For `COc1cc(/C=N/NC(=O)Nc2ccccc2)ccc1OCCOc1ccccc1C`, the inhibition was 0.38%. Consider `Cn1sc(=O)c2cc(S(=O)(=O)NC3CC3)ccc21`, for which the inhibition was 26.9% (active). As to `CC1=NOC(=O)/C1=C\c1ccccc1`, the inhibition is 4.74%. With `Cc1cc(F)ccc1S(=O)(=O)N1CCCOC1CNC(=O)C(=O)NCCC1=CCCCC1` (stereo not drawn), the inhibition was 10.6%. Take `COCCN(Cc1nc(-c2ccc(C(F)(F)F)cc2)no1)C(C)C`: the inhibition was 1.94%. In the case of `Cc1ccnc(-n2sc3ccccc3c2=O)n1`, the inhibition is 72.8% (active). For the compound `O=C(CCCC(=O)N(CC(=O)NC1CCCC1)Cc1ccccc1Cl)Nc1ccccn1`, the inhibition was 1.03%. The same measure for `CCOc1ccc2[nH]c(=O)c(C(c3nnnn3CCOC)N3CCOCC3)cc2c1` (stereo not drawn): 1.76%; for `Cc1ccc(NC(=O)CN2CCC(C(N)=O)CC2)cc1[N+](=O)[O-]`: 2.36%.
